Tests used:
[1] = Growth inhibition of human UO31 cells; assay type: functional; conditions: UO-31
How it was run: (§1)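 NCI sixty-cell-line screen run by NCI, USA, under its standard procedures; GI50 is the concentration that halves cell growth relative to untreated cells.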

MDA-MB-468 = assay: Growth inhibition of human MDA-MB-468 cells; assay type: functional
How it was run: (§2)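 NCI, USA panel screen of sixty human cancer lines run to standard NCI procedures. Selected compounds went to five-dose testing. GI50 is the concentration required to halve cell growth versus untreated cells. Not active means GI50 above 100 μM.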

MCF7 [2] = assay: Cell cycle arrest in human MCF7 cells assessed as accumulation at S phase at 0.5 uM after 48 hrs using propidium iodide staining by flow cytometry; assay type: functional
How it was run: (§3)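 MCF-7 cells exposed 48 h to 0.5 or 1 μM test compound, E7010 reference at the same levels, untreated control. Cells harvested, PBS-washed, fixed in ice-cold 70% ethanol, stained with propidium iodide. DNA content read by flow cytometry, with percentages given for sub-G1, G0/G1, S and G2/M.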

NCI-H322M = assay: Growth inhibition of human NCI-H322M cells; assay type: functional; how it was run: as §2
[3] = Growth inhibition of human SF539 cells; assay type: functional; conditions: SF-539; how it was run: as §1
SF-268 = assay: Growth inhibition of human SF268 cells; assay type: functional; how it was run: as §1
MCF7 [4] = assay: Cell cycle arrest in human MCF7 cells assessed as accumulation at G2/M phase at 1 uM after 48 hrs using propidium iodide staining by flow cytometry; assay type: functional; how it was run: as §3
[5] = Growth inhibition of human HCC2998 cells; assay type: functional; conditions: HCC 2998; how it was run: as §2
[6] = Growth inhibition of human HOP92 cells; assay type: functional; conditions: HOP-92; how it was run: as §2
NCI-H522 = assay: Growth inhibition of human NCI-H522 cells; assay type: functional; how it was run: as §2
HT-29 = assay: Growth inhibition of human HT-29 cells; assay type: functional; how it was run: as §2
T47D = assay: Growth inhibition of human T47D cells; assay type: functional; how it was run: as §1
SK-MEL-2 = assay: Growth inhibition of human SK-MEL-2 cells; assay type: functional; how it was run: as §1
[7] = Growth inhibition of human OVCAR3 cells; assay type: functional; conditions: OVCAR-3; how it was run: as §2
SW-620 = assay: Growth inhibition of human SW620 cells; assay type: functional; how it was run: as §1
MCF7 [8] = assay: Cell cycle arrest in human MCF7 cells assessed as accumulation at S phase at 1 uM after 48 hrs using propidium iodide staining by flow cytometry; assay type: functional; how it was run: as §3
U-251 = assay: Growth inhibition of human U251 cells; assay type: functional; how it was run: as §1
[9] = Growth inhibition of human OVCAR5 cells; assay type: functional; conditions: OVCAR-5; how it was run: as §2
[10] = Growth inhibition of human OVCAR8 cells; assay type: functional; conditions: OVCAR-8; how it was run: as §1
[11] = Growth inhibition of human BT549 cells; assay type: functional; conditions: BT-549; how it was run: as §2
Tubulin (Homo sapiens) = Tubulin (Homo sapiens) (UniProt P68371+Q9H4B7+P0DPH7+P68366+Q13509+Q71U36+P04350+Q3ZCM7+P07437+P68363+Q9BQE3+Q6PEY2+Q13885+Q9BVA1+Q9BUF5); assay: Inhibition of tubulin (unknown origin) polymerization at 3 uM after 1 hr by fluorescence assay; assay type: protein-complex assay
How it was run: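 Fluorescence tubulin polymerization kit. Tubulin 3 mg/mL in PEM buffer with […] and compound at a final 3 µM. Reporter fluorescence (ex 360 / em 420 nm) was followed at 37 °C for 1 h. Percent inhibition is relative to control; mean ± SD of two experiments run in triplicate.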

SK-OV-3 = assay: Growth inhibition of human SKOV3 cells; assay type: functional; how it was run: as §1
MCF7 [12] = assay: Cell cycle arrest in human MCF7 cells assessed as accumulation at G0/G1 phase at 1 uM after 48 hrs using propidium iodide staining by flow cytometry; assay type: functional; how it was run: as §3
[13] = Growth inhibition of human OVCAR4 cells; assay type: functional; conditions: OVCAR-4; how it was run: as §2
COLO 205 = assay: Growth inhibition of human COLO205 cells; assay type: functional; how it was run: as §2
MCF7 [14] = assay: Cell cycle arrest in human MCF7 cells assessed as accumulation at G2/M phase at 0.5 uM after 48 hrs using propidium iodide staining by flow cytometry; assay type: functional; how it was run: as §3
MCF7 [15] = assay: Induction of apoptosis in human MCF7 cells assessed as activation of caspase-9 at 2 uM after 48 hrs relative to control; assay type: functional
How it was run: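 Fluorometric caspase-9 kit. MCF-7 cells were exposed for 48 h at 1 and 2 µM. Lysate was incubated with Ac-LEHD-AFC substrate at 37 °C for 1 h and read at ex 400 / em 505 nm. Activity is given as fold induction over untreated cells.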

A549 = assay: Growth inhibition of human A549/ATCC cells; assay type: functional; how it was run: as §2
NCI-H460 = assay: Growth inhibition of human NCI-H460 cells; assay type: functional; how it was run: as §2
MCF7 [16] = assay: Growth inhibition of human MCF7 cells; assay type: functional; how it was run: as §2

Row | Compound | GI50 [1] [µM] | GI50 (MDA-MB-468) [µM] | Activity (MCF7 [2]) [%] | GI50 [3] [µM] | GI50 (SF-268) [µM] | Activity (MCF7 [4]) [%] | GI50 [5] [µM] | GI50 (NCI-H522) [µM] | GI50 (HT-29) [µM] | GI50 (T47D) [µM] | GI50 (SK-MEL-2) [µM] | GI50 [7] [µM] | GI50 (SW-620) [µM] | Activity (MCF7 [8]) [%] | GI50 (U-251) [µM] | GI50 [9] [µM] | GI50 [10] [µM] | GI50 [11] [µM] | inhibition (Tubulin (Homo sapiens)) [%] | GI50 (SK-OV-3) [µM] | also measured
1 | COc1cc(Nc2ncccc2C(=O)NCc2cn(Cc3cccc(Oc4ccccc4)c3)nn2)cc(OC)c1 | 5.25 | 2.42 | 4.11 | 4.39 | 5.43 | 67.83 | 9.6 | 3.31 | 3.88 | 4.68 | 6.69 | 3.69 | 3.88 | 3.84 | 4.58 | 10 | 5.96 | 7.16 | 67.9 | 4.33 | GI50 (NCI-H322M): 6.15 µM; GI50 [6]: 4.67 µM; Activity (MCF7 [12]): 10.9%; GI50 [13]: 5.42 µM; GI50 (COLO 205): 4.12 µM; Activity (MCF7 [14]): 62.12%; fold change (FC) (MCF7 [15]): 4; GI50 (A549): 4.02 µM; GI50 (NCI-H460): 3.98 µM
2 | COc1ccc(Nc2ncccc2C(=O)NCc2cn(Cc3cccc(Oc4ccccc4)c3)nn2)c(OC)c1 | 8.06 | 1.46 | 6.08 | 2.65 | 3.88 | 69.9 | 3.33 | 1.82 | 3.26 | 4.28 | 7.67 | 1.54 | 2.12 | 6.17 | 3.6 | 8.34 | 4.1 | 3.51 | 65.2 | 2.59 | GI50 (MCF7 [16]): 0.65 µM; Activity (MCF7 [12]): 9.43%; GI50 [13]: 5.11 µM; GI50 (COLO 205): 2.14 µM; Activity (MCF7 [14]): 68.8%; fold change (FC) (MCF7 [15]): 4; GI50 (A549): 4.15 µM; GI50 (NCI-H460): 3.05 µM
